# Test results taken from ChEMBL document CHEMBL1671617, “Correlation of antimicrobial resistance with beta-lactamases, the OmpA-like porin, and efflux pumps in clinical isolates of Acinetobacter baumannii endemic to New York City” (2008).
# Columns and labels:
# Assay type in all cases: functional
# Acinetobacter baumannii [1] = assay: Antimicrobial activity against Acinetobacter baumannii unique clonal group isolate 39 expressing ampC, ompA, adeM by agar dilution method
# Summary of the method: (§1)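 Clinical multidrug-resistant A. baumannii isolates from endemic NYC ribotypes, with species identity confirmed by ribotyping. MICs were determined by agar dilution on Mueller-Hinton agar; tobramycin was tested by this method. Agar dilution was also run for selected agents with and without the efflux inhibitor NMP, added to the agar at a fixed 100 μg/ml.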
# Acinetobacter baumannii [2] = assay: Antimicrobial activity against ISAba1 linked with the blaOXA-51-type beta-lactamase harboring Acinetobacter baumannii beta clonal group isolate 12 expressing ompA, adeB, adeM, aacA4, aacC2, blaSHV-5 by agar dilution method
# Summary of the method: (§2)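 MICs were determined by agar dilution on Mueller-Hinton agar against multidrug-resistant clinical A. baumannii isolates from endemic regional ribotypes, with species confirmed by ribotyping. Selected agents were also tested with and without the efflux inhibitor NMP, fixed at 100 μg/ml in the agar. Meropenem was tested with and without clavulanic acid at 4 μg/ml. A fourfold or greater MIC drop with the additive was scored as significant.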
# Acinetobacter baumannii [3] = assay: Antimicrobial activity against Acinetobacter baumannii alpha clonal group isolate 3 expressing ampC, ompA, adeB, adeM, aacC1, aadA1 by agar dilution method; summary of the method: as §2
# Acinetobacter baumannii [4] = assay: Antimicrobial activity against ISAba1 linked with the blaOXA-51-type beta-lactamase harboring Acinetobacter baumannii beta clonal group isolate 9 expressing ampC, ompA, adeB, adeM by agar dilution method; summary of the method: as §2
# Acinetobacter baumannii [5] = assay: Antimicrobial activity against ISAba1 linked with the blaOXA-51-type beta-lactamase harboring Acinetobacter baumannii alpha clonal group isolate 1 expressing ampC, ompA, adeB, adeM by agar dilution method; summary of the method: as §2
# Acinetobacter baumannii [6] = assay: Antimicrobial activity against ISAba1 linked with the blaOXA-51-type beta-lactamase harboring Acinetobacter baumannii beta clonal group isolate 13 expressing ompA, adeB, adeM, aacA4, blaSHV-5 by agar dilution method; summary of the method: as §2
# Acinetobacter baumannii [7] = assay: Antimicrobial activity against ISAba1 linked with the blaOXA-51-type beta-lactamase harboring Acinetobacter baumannii alpha clonal group isolate 7 expressing ampC, ompA, adeB, adeM, blaSHV-5 by agar dilution method; summary of the method: as §2
# Acinetobacter baumannii [8] = assay: Antimicrobial activity against ISAba1 linked with the blaOXA-51-type beta-lactamase harboring Acinetobacter baumannii beta clonal group isolate 18 expressing ompA, adeB, adeM, aacA4, blaSHV-5 by agar dilution method; summary of the method: as §2
# Acinetobacter baumannii [9] = assay: Antimicrobial activity against ISAba1 linked with the blaOXA-51-type beta-lactamase harboring Acinetobacter baumannii beta clonal group isolate 10 expressing ompA, adeB, adeM, aacA4, blaSHV-5 by agar dilution method; summary of the method: as §2
# Acinetobacter baumannii [10] = assay: Antimicrobial activity against ISAba1 linked with the blaOXA-51-type beta-lactamase harboring Acinetobacter baumannii zeta clonal group isolate 20 expressing ampC, ompA, adeB, adeM, aacC2 by agar dilution method; summary of the method: as §2
# Acinetobacter baumannii [11] = assay: Antimicrobial activity against ISAba1 linked with the blaOXA-51-type beta-lactamase harboring Acinetobacter baumannii beta clonal group isolate 11 expressing ompA, adeB, adeM, blaSHV-5 by agar dilution method; summary of the method: as §2
# Acinetobacter baumannii [12] = assay: Antimicrobial activity against Acinetobacter baumannii alpha clonal group isolate 5 expressing ampC, ompA, adeB, adeM, aacC1, aadA1 by agar dilution method; summary of the method: as §2
# Acinetobacter baumannii [13] = assay: Antimicrobial activity against Acinetobacter baumannii alpha clonal group isolate 4 expressing ampC, ompA, adeB, adeM, aacC1, aadA1 by agar dilution method; summary of the method: as §2
# Acinetobacter baumannii [14] = assay: Antimicrobial activity against ISAba1 linked with the blaOXA-51-type beta-lactamase harboring Acinetobacter baumannii beta clonal group isolate 17 expressing ompA, adeB, adeM, aacA4, blaSHV-5 by agar dilution method; summary of the method: as §2
# Acinetobacter baumannii [15] = assay: Antimicrobial activity against ISAba1 linked with the blaOXA-51-type beta-lactamase harboring Acinetobacter baumannii zeta clonal group isolate 22 expressing ampC, ompA, adeB, adeM, aadA1, aacA4, aacC2, blaSHV-5 by agar dilution method; summary of the method: as §2
# Acinetobacter baumannii [16] = assay: Antimicrobial activity against Acinetobacter baumannii alpha clonal group isolate 2 expressing ampC, ompA, adeB, adeM, aacC1, aadA1 by agar dilution method; summary of the method: as §2
# Acinetobacter baumannii [17] = assay: Antimicrobial activity against Acinetobacter baumannii nu clonal group isolate 31 expressing ampC, ompA, adeB, adeM, aadB, aadA2 by agar dilution method; summary of the method: as §1
# Acinetobacter baumannii [18] = assay: Antimicrobial activity against ISAba1 linked with the blaOXA-51-type beta-lactamase harboring Acinetobacter baumannii beta clonal group isolate 14 expressing ompA, adeB, adeM, aacA4, blaSHV-5 by agar dilution method; summary of the method: as §2
# Acinetobacter baumannii [19] = assay: Antimicrobial activity against Acinetobacter baumannii unique clonal group isolate 37 expressing ampC, ompA, adeB, adeM by agar dilution method; summary of the method: as §2
# Acinetobacter baumannii [20] = assay: Antimicrobial activity against ISAba1 linked with the blaOXA-51-type beta-lactamase harboring Acinetobacter baumannii beta clonal group isolate 16 expressing ompA, adeB, adeM, aacA4, blaSHV-5 by agar dilution method; summary of the method: as §2
# Acinetobacter baumannii [21] = assay: Antimicrobial activity against ISAba1 linked with the blaOXA-51-type beta-lactamase harboring Acinetobacter baumannii alpha clonal group isolate 8 expressing ampC, ompA, adeB, adeM, aacC1, aadA1 by agar dilution method; summary of the method: as §2
# Acinetobacter baumannii [22] = assay: Antimicrobial activity against ISAba1 linked with the blaOXA-51-type beta-lactamase harboring Acinetobacter baumannii zeta clonal group isolate 24 expressing ampC, ompA, adeB, adeM, aadA1, aacA4, aacC2, blaSHV-5 by agar dilution method; summary of the method: as §2
# Acinetobacter baumannii [23] = assay: Antimicrobial activity against Acinetobacter baumannii nu clonal group isolate 33 expressing ampC, ompA, adeB, adeM by agar dilution method; summary of the method: as §2
# Acinetobacter baumannii [24] = assay: Antimicrobial activity against Acinetobacter baumannii lambda clonal group isolate 27 expressing ampC, ompA, adeB, adeM, aadB, aadA1 by agar dilution method; summary of the method: as §2
# Acinetobacter baumannii [25] = assay: Antimicrobial activity against ISAba1 linked with the blaOXA-51-type beta-lactamase harboring Acinetobacter baumannii beta clonal group isolate 15 expressing ompA, adeB, adeM, aacA4, blaSHV-5 by agar dilution method; summary of the method: as §2
# Acinetobacter baumannii [26] = assay: Antimicrobial activity against Acinetobacter baumannii eta clonal group isolate 36 expressing ampC, ompA, adeB, adeM by agar dilution method; summary of the method: as §2
# Acinetobacter baumannii [27] = assay: Antimicrobial activity against ISAba1 linked with the blaOXA-51-type beta-lactamase harboring Acinetobacter baumannii alpha clonal group isolate 6 expressing ampC, ompA, adeB, adeM, aacC1, aadA1 by agar dilution method; summary of the method: as §2
# Acinetobacter baumannii [28] = assay: Antimicrobial activity against ISAba1 linked with the blaOXA-51-type beta-lactamase harboring Acinetobacter baumannii zeta clonal group isolate 25 expressing ampC, ompA, adeB, adeM, aadA1, aacA4, aacC2, blaSHV-5 by agar dilution method; summary of the method: as §2
# Acinetobacter baumannii [29] = assay: Antimicrobial activity against ISAba1 linked with the blaOXA-51-type beta-lactamase harboring Acinetobacter baumannii lambda clonal group isolate 30 expressing ampC, ompA, adeB, adeM, aadB, aadA1 by agar dilution method; summary of the method: as §2
# Acinetobacter baumannii [30] = assay: Antimicrobial activity against ISAba1 linked with the blaOXA-51-type beta-lactamase harboring Acinetobacter baumannii lambda clonal group isolate 28 expressing ampC, ompA, adeM, aadB, aadA1 by agar dilution method; summary of the method: as §2
# Acinetobacter baumannii [31] = assay: Antimicrobial activity against Acinetobacter baumannii nu clonal group isolate 32 expressing ampC, ompA, adeB, adeM, aadB, aadA2 by agar dilution method; summary of the method: as §1
# Acinetobacter baumannii [32] = assay: Antimicrobial activity against ISAba1 linked with the blaOXA-51-type beta-lactamase harboring Acinetobacter baumannii unique clonal group isolate 40 expressing ampC, ompA, adeB, adeM, aadA1, aacA4, aacC2, blaSHV-5 by agar dilution method; summary of the method: as §2
# Acinetobacter baumannii [33] = assay: Antimicrobial activity against Acinetobacter baumannii eta clonal group isolate 35 expressing ampC, ompA, adeB, adeM by agar dilution method; summary of the method: as §2
# Acinetobacter baumannii [34] = assay: Antimicrobial activity against ISAba1 linked with the blaOXA-51-type beta-lactamase harboring Acinetobacter baumannii lambda clonal group isolate 29 expressing ampC, ompA, adeM, aadB, aadA1 by agar dilution method; summary of the method: as §2
# Acinetobacter baumannii [35] = assay: Antimicrobial activity against Acinetobacter baumannii nu clonal group isolate 34 expressing ampC, ompA, adeB, adeM by agar dilution method; summary of the method: as §2
# Acinetobacter baumannii [36] = assay: Antimicrobial activity against ISAba1 linked with the blaOXA-51-type beta-lactamase harboring Acinetobacter baumannii zeta clonal group isolate 26 expressing ampC, ompA, adeB, adeM, aadA1, aacA4, aacC2, blaSHV-5 by agar dilution method; summary of the method: as §2
# Acinetobacter baumannii [37] = assay: Antimicrobial activity against ISAba1 linked with the blaOXA-51-type beta-lactamase harboring Acinetobacter baumannii zeta clonal group isolate 19 expressing ampC, ompA, adeB, adeM, aacC2 by agar dilution method; summary of the method: as §2
# Acinetobacter baumannii [38] = assay: Antimicrobial activity against Acinetobacter baumannii unique clonal group isolate 38 expressing ampC, ompA, adeB, adeM by agar dilution method; summary of the method: as §1
# Acinetobacter baumannii [39] = assay: Antimicrobial activity against ISAba1 linked with the blaOXA-51-type beta-lactamase harboring Acinetobacter baumannii zeta clonal group isolate 21 expressing ampC, ompA, adeB, adeM, aacC2, blaSHV-5 by agar dilution method; summary of the method: as §2
# Acinetobacter baumannii [40] = assay: Antimicrobial activity against ISAba1 linked with the blaOXA-51-type beta-lactamase harboring Acinetobacter baumannii zeta clonal group isolate 23 expressing ampC, ompA, adeB, adeM, aadA1, aacA4, aacC2, aphA6 by agar dilution method; summary of the method: as §2
compound,measurement,setting,value
NC[C@H]1O[C@H](O[C@H]2[C@H](O)[C@@H](O[C@H]3O[C@H](CO)[C@@H](O)[C@H](N)[C@H]3O)[C@H](N)C[C@@H]2N)[C@H](N)C[C@@H]1O [TOBRAMYCIN],MIC,Acinetobacter baumannii [1],< 0.25 µg/mL
same,MIC,Acinetobacter baumannii [2],> 32 µg/mL
same,MIC,Acinetobacter baumannii [3],0.5 µg/mL
same,MIC,Acinetobacter baumannii [4],2 µg/mL
same,MIC,Acinetobacter baumannii [5],< 0.25 µg/mL
same,MIC,Acinetobacter baumannii [6],> 32 µg/mL
same,MIC,Acinetobacter baumannii [7],0.5 µg/mL
same,MIC,Acinetobacter baumannii [8],> 32 µg/mL
same,MIC,Acinetobacter baumannii [9],16 µg/mL
same,MIC,Acinetobacter baumannii [10],4 µg/mL
same,MIC,Acinetobacter baumannii [11],0.5 µg/mL
same,MIC,Acinetobacter baumannii [12],0.5 µg/mL
same,MIC,Acinetobacter baumannii [13],0.5 µg/mL
same,MIC,Acinetobacter baumannii [14],> 32 µg/mL
same,MIC,Acinetobacter baumannii [15],> 32 µg/mL
same,MIC,Acinetobacter baumannii [16],0.5 µg/mL
same,MIC,Acinetobacter baumannii [17],> 32 µg/mL
same,MIC,Acinetobacter baumannii [18],> 32 µg/mL
same,MIC,Acinetobacter baumannii [19],2 µg/mL
same,MIC,Acinetobacter baumannii [20],> 32 µg/mL
same,MIC,Acinetobacter baumannii [21],1 µg/mL
same,MIC,Acinetobacter baumannii [22],> 32 µg/mL
same,MIC,Acinetobacter baumannii [23],1 µg/mL
same,MIC,Acinetobacter baumannii [24],0.5 µg/mL
same,MIC,Acinetobacter baumannii [25],> 32 µg/mL
same,MIC,Acinetobacter baumannii [26],1 µg/mL
same,MIC,Acinetobacter baumannii [27],< 0.25 µg/mL
same,MIC,Acinetobacter baumannii [28],> 32 µg/mL
same,MIC,Acinetobacter baumannii [29],> 32 µg/mL
same,MIC,Acinetobacter baumannii [30],16 µg/mL
same,MIC,Acinetobacter baumannii [31],> 32 µg/mL
same,MIC,Acinetobacter baumannii [32],> 32 µg/mL
same,MIC,Acinetobacter baumannii [33],1 µg/mL
same,MIC,Acinetobacter baumannii [34],16 µg/mL
same,MIC,Acinetobacter baumannii [35],1 µg/mL
same,MIC,Acinetobacter baumannii [36],> 32 µg/mL
same,MIC,Acinetobacter baumannii [37],4 µg/mL
same,MIC,Acinetobacter baumannii [38],< 0.25 µg/mL
same,MIC,Acinetobacter baumannii [39],4 µg/mL
same,MIC,Acinetobacter baumannii [40],> 32 µg/mL
